From ChEMBL document CHEMBL4038305, “Benzoxaborole Antimalarial Agents. Part 5. Lead Optimization of Novel Amide Pyrazinyloxy Benzoxaboroles and Identification of a Preclinical Candidate” (J Med Chem, 2017)
pIC50: −log10 of the molar value.

Legend:
[1] = AUC (0 to infinity) in Beagle dog at 5 mg/kg, po via gavage by HPLC/MS analysis; type: ADME, organism-based, Canis lupus familiaris; parameters: dose 5 mg/kg, time infinity, route oral; conditions: in vivo
[2] = Oral bioavailability in Sprague-Dawley rat at 5 mg/kg by HPLC/MS analysis; type: ADME, organism-based; conditions: in vivo
Summary of the method: (§1)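 Female CD-1 mice, male SD rats or beagle dogs given 5 mg/kg by iv injection or oral gavage. Formulation was PEG300/propylene glycol/water 55/25/20, pH 6. Blood samples analysed by HPLC–MS/MS; parameters include AUC0-inf extrapolated to infinity and terminal half-life.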

[3] = Oral bioavailability in Beagle dog at 5 mg/kg by HPLC/MS analysis; type: ADME, organism-based, Canis lupus familiaris; conditions: in vivo; summary of the method: as §1
[4] = AUC (0 to infinity) in Sprague-Dawley rat at 5 mg/kg, iv by HPLC/MS analysis; type: ADME, organism-based; parameters: dose 5 mg/kg, route intravenous, time infinity; conditions: in vivo
Plasmodium falciparum [5] = experiment: Antimalarial activity against Plasmodium falciparum D6 infected in human erythrocytes assessed as reduction in [3H]-hypoxanthine incorporation preincubated for 24 hrs followed by [3H]-hypoxanthine addition measured after 24 hrs by scintillation counting method; type: functional, cell-based
Plasmodium falciparum [6] = experiment: Antimalarial activity against intraerythrocytic stage of Plasmodium falciparum assessed as parasite reduction ratio at 10 times IC50 preincubated for 24 hrs followed by [3H]-hypoxanthine addition measured after 24 hrs by scintillation counting method; type: functional
Summary of the method: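 In vitro P. falciparum parasite reduction ratio assay run at 10×, 30× and 100× IC50. Derived parameters: lag phase (time to maximal killing), PRR (parasites killed per life cycle) and PCT99.9% (time to clear 99.9% of the initial parasite population).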

Salmonella typhimurium [7] = experiment: Genotoxicity in Salmonella typhimurium TA98 assessed as number of revertants per plate at 500 ug/plate in absence of rat liver S9 fraction by Ames test (reference value: 14 +/- 6); type: toxicity; conditions: salmonella enterica subsp. enterica serovar typhimurium
Salmonella typhimurium [8] = experiment: Genotoxicity in Salmonella typhimurium TA98 assessed as number of revertants per plate at 5 ug/plate in presence of rat liver S9 fraction by Ames test (reference value: 19 +/- 8); type: toxicity; conditions: salmonella enterica subsp. enterica serovar typhimurium
Salmonella typhimurium [9] = experiment: Genotoxicity in Salmonella typhimurium TA100 assessed as number of revertants per plate at 15 ug/plate in absence of rat liver S9 fraction by Ames test (reference value: 154 +/- 9); type: toxicity; conditions: salmonella enterica subsp. enterica serovar typhimurium
Salmonella typhimurium [10] = experiment: Genotoxicity in Salmonella typhimurium TA100 assessed as number of revertants per plate at 5 ug/plate in presence of rat liver S9 fraction by Ames test (reference value: 141 +/- 1); type: toxicity; conditions: salmonella enterica subsp. enterica serovar typhimurium
Salmonella typhimurium [11] = experiment: Genotoxicity in Salmonella typhimurium TA100 assessed as number of revertants per plate at 500 ug/plate in presence of rat liver S9 fraction by Ames test (reference value: 141 +/- 1); type: toxicity; conditions: salmonella enterica subsp. enterica serovar typhimurium
Salmonella typhimurium [12] = experiment: Genotoxicity in Salmonella typhimurium TA1535 assessed as number of revertants per plate at 1.5 ug/plate in presence of rat liver S9 fraction by Ames test (reference value: 10); type: toxicity; conditions: salmonella enterica subsp. enterica serovar typhimurium
Salmonella typhimurium [13] = experiment: Genotoxicity in Salmonella typhimurium TA1535 assessed as number of revertants per plate at 5 ug/plate in presence of rat liver S9 fraction by Ames test (reference value: 10); type: toxicity; conditions: salmonella enterica subsp. enterica serovar typhimurium
Salmonella typhimurium [14] = experiment: Genotoxicity in Salmonella typhimurium TA1535 assessed as number of revertants per plate at 1500 ug/plate in presence of rat liver S9 fraction by Ames test (reference value: 10); type: toxicity; conditions: salmonella enterica subsp. enterica serovar typhimurium
Salmonella typhimurium [15] = experiment: Genotoxicity in Salmonella typhimurium TA1537 assessed as number of revertants per plate at 5 ug/plate in absence of rat liver S9 fraction by Ames test (reference value: 19 +/- 9); type: toxicity; conditions: salmonella enterica subsp. enterica serovar typhimurium
Salmonella typhimurium [16] = experiment: Genotoxicity in Salmonella typhimurium TA1537 assessed as number of revertants per plate at 150 ug/plate in absence of rat liver S9 fraction by Ames test (reference value: 19 +/- 9); type: toxicity; conditions: salmonella enterica subsp. enterica serovar typhimurium
Salmonella typhimurium [17] = experiment: Genotoxicity in Salmonella typhimurium TA1537 assessed as number of revertants per plate at 15 ug/plate in presence of rat liver S9 fraction by Ames test (reference value: 11 +/- 4); type: toxicity; conditions: salmonella enterica subsp. enterica serovar typhimurium
Lymphocyte [18] = experiment: Genotoxicity in human lymphocytes assessed as replication index at 40 ug/mL after 28 hrs in absence of rat liver S9 fraction by micronucleus assay relative to control; type: toxicity, cell-based
Summary of the method: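 Human lymphocytes exposed for 3 h with or without rat liver S9, or 28 h without S9, with 1% DMSO as vehicle control. Replication index = (binucleated + 2 × multinucleated cells)/total cells. Cytotoxicity (%) = 100 − (RI treated/RI vehicle) × 100.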

Lymphocyte [19] = experiment: Genotoxicity in human lymphocytes assessed as increase in frequency of micronucleated cells at 355.15 ug/mL after 3 hrs in absence of rat liver S9 fraction by micronucleus assay (reference value: 0.99%); type: toxicity, cell-based
Rattus norvegicus [20] = experiment: Genotoxicity in rat assessed as change in polychromatic erythrocytes in bone marrow at 500 mg/kg administered via oral gavage measured after 24 hrs post dose by micronucleus assay relative to control; type: toxicity, organism-based; conditions: in vivo
Rattus norvegicus [21] = experiment: Genotoxicity in rat assessed as micronucleated polychromatic erythrocytes in bone marrow at 500 mg/kg administered via oral gavage measured after 24 hrs post dose by micronucleus assay (reference value: 0.07 +/- 0.05%); type: toxicity, organism-based; conditions: in vivo
Plasmodium berghei [22] = experiment: Antimalarial activity against Plasmodium berghei infected in Swiss Webster mouse assessed as mouse survival rate at 11 mg/kg administered once daily via oral gavage for 4 consecutive days beginning 1 hr after infection measured on day 10 post infection relative to control; type: functional
Summary of the method: (§2)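 Mice given an intraperitoneal injection of P. berghei-infected erythrocytes taken from a previously infected animal. Oral dosing once daily for 4 consecutive days, starting 1 h after infection. Vehicle: polyethylene glycol 300/propylene glycol/water (weight ratio 55/25/20). Percent survival recorded daily from day 4 to day 20. Chloroquine 30 mg/kg and vehicle-only groups served as controls.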

Plasmodium berghei [23] = experiment: Antimalarial activity against Plasmodium berghei infected in Swiss Webster mouse assessed as mouse survival rate at 100 mg/kg administered once daily via oral gavage for 4 consecutive days beginning 1 hr after infection measured on day 18 post infection relative to control; type: functional; summary of the method: as §2
Plasmodium berghei [24] = experiment: Antimalarial activity against Plasmodium berghei infected in Swiss Webster mouse assessed as mouse survival rate at 3 mg/kg administered once daily via oral gavage for 4 consecutive days beginning 1 hr after infection measured on day 5 post infection relative to control; type: functional
Summary of the method: (§3)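 P. berghei-infected erythrocytes taken from a previously infected mouse were injected intraperitoneally. Oral dosing, once daily for 4 consecutive days, began 1 h after infection, in polyethylene glycol 300/propylene glycol/water (55/25/20 by weight). Chloroquine at 30 mg/kg was the positive control, with a vehicle-only group. Percent survival was recorded daily from day 4 to day 20.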

Plasmodium berghei [25] = experiment: Antimalarial activity against Plasmodium berghei infected in Swiss Webster mouse assessed as mouse survival rate at 0.3 mg/kg administered once daily via oral gavage for 4 consecutive days beginning 1 hr after infection measured on day 5 post infection relative to control; type: functional; summary of the method: as §2
Plasmodium berghei [26] = experiment: Antimalarial activity against Plasmodium berghei infected in Swiss Webster mouse assessed as mouse survival rate at 1 mg/kg administered once daily via oral gavage for 4 consecutive days beginning 1 hr after infection measured on day 7 post infection relative to control; type: functional; summary of the method: as §2
Plasmodium berghei [27] = experiment: Antimalarial activity against Plasmodium berghei infected in Swiss Webster mouse assessed as mouse survival rate at 3 mg/kg administered once daily via oral gavage for 4 consecutive days beginning 1 hr after infection measured on day 8 post infection relative to control; type: functional; summary of the method: as §3

Compound `Cc1c(Oc2cnc(C(=O)N3CC(C)(O)C3)cn2)ccc2c1B(O)OC2` has an AUC(0-inf) [1] of 214 µg·h/mL, a bioavailability [2] of 96% and a bioavailability [3] of 127%. For the same compound, the AUC(0-inf) [4] was 21.7 µg·h/mL, the pIC50 (Plasmodium falciparum [5]) was 7.21 and the “log(ratio)” value (Plasmodium falciparum [6]) was 4.1. It also gave an Activity (Salmonella typhimurium [7]) of 10, an Activity (Salmonella typhimurium [8]) of 15 and an Activity (Salmonella typhimurium [9]) of 126. For the same compound, the Activity (Salmonella typhimurium [10]) was 128, the Activity (Salmonella typhimurium [11]) was 132 and the Activity (Salmonella typhimurium [12]) was 9. For the same compound, the Activity (Salmonella typhimurium [13]) was 16, the Activity (Salmonella typhimurium [14]) was 10 and the Activity (Salmonella typhimurium [15]) was 15. The Activity (Salmonella typhimurium [16]) was 15, the Activity (Salmonella typhimurium [17]) was 9 and the Activity (Lymphocyte [18]) was 7%. The Activity (Lymphocyte [19]) was 0.85%, the Activity (Rattus norvegicus [20]) was -4% and the Activity (Rattus norvegicus [21]) was 0.03%.
With `Cc1c(Oc2cnc(C(=O)N3CC(O)(C(C)C)C3)cn2)ccc2c1B(O)OC2` the survival at 11 mg/kg (Plasmodium berghei [22]) was 20% and the survival at 100 mg/kg (Plasmodium berghei [23]) was 80%.
`Cc1c(Oc2cnc(C(=O)NC(C)CO)cn2)ccc2c1B(O)OC2` (configuration not stated) showed a survival at 3 mg/kg (Plasmodium berghei [24]) of 60%, a survival at 0.3 mg/kg (Plasmodium berghei [25]) of 20% and a survival at 1 mg/kg (Plasmodium berghei [26]) of 20%. It also gave a survival at 3 mg/kg (Plasmodium berghei [27]) of 0%.
